15 compounds from ChEMBL document CHEMBL3091366, “New 5-Aryl-1H-imidazoles display in vitro antitumor activity against apoptosis-resistant cancer models, including melanomas, through mitochondrial targeting” (J Med Chem, 2013) can be followed below.

Assay [1] concerns PC-3. The assay is described as follows: Cytotoxicity against apoptotic-sensitive human PC3 cells assessed as growth inhibition after 72 hrs by MTT-based colorimetric assay. The assay is classed as functional, cell-based. Particulars: Homo sapiens, PC-3, 72 h. The method, boiled down: (§1)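 MTT colorimetric assay, 72 h exposure to the fumarate salt. Read-out is reduction of MTT to formazan by living cells. IC50 is the concentration that reduces the whole cell population by 50%. Six replicates per condition. Where compounds were not tested on every line, apoptosis-sensitive lines were PC3, MCF-7, LoVo and B16F10, and apoptosis-resistant lines were U373, T98G, A549 and SK-MEL-28.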
On the technique in general: Tetrazolium dyes change colour on reduction, which living cells bring about.

Assay [2] relates to SK-MEL-28. The assay is described as follows: Cytotoxicity against apoptotic-resistant human SK-MEL-28 cells assessed as growth inhibition after 72 hrs by MTT-based colorimetric assay. It counts as functional, cell-based. Particulars: Homo sapiens, SK-MEL-28, 72 h. Summed up: as §1
Assay [3] has as its system A549. Kind of assay: Cytotoxicity against apoptotic-resistant human A549 cells assessed as growth inhibition after 72 hrs by MTT-based colorimetric assay. The assay is classed as functional, cell-based. Particulars: Homo sapiens, A549, 72 h. Summed up:
as §1

Assay [4] has as its system MCF7. Kind of assay: Cytotoxicity against apoptotic-sensitive human MCF7 cells assessed as growth inhibition after 72 hrs by MTT-based colorimetric assay. The assay is classed as functional, cell-based. The conditions noted are these: Homo sapiens, MCF7, 72 h. The method, boiled down:
as §1

The test system of assay [5] is T98G. Kind of assay: Cytotoxicity against apoptotic-resistant human T98G cells assessed as growth inhibition after 72 hrs by MTT-based colorimetric assay. It counts as functional, cell-based. Particulars: Homo sapiens, T98G, 72 h. The method, boiled down:
as §1

In assay [6] the test system is LoVo. The assay is described as follows: Cytotoxicity against apoptotic-sensitive human LoVo cells assessed as growth inhibition after 72 hrs by MTT-based colorimetric assay. Particulars: Homo sapiens, LoVo, 72 h. The assay is classed as functional, cell-based. Summed up:
as §1

A short description of assay [7]: Cytotoxicity against apoptotic-resistant human U373 cells assessed as growth inhibition after 72 hrs by MTT-based colorimetric assay. The assay is classed as functional, cell-based, U-373MG ATCC. The conditions noted are these: Homo sapiens, U373 MG, 72 h. Summed up: as §1

As a reminder, the IC50 is the concentration needed to halve the response being measured.

SMILES strings stand for the structures.

As to `C=CCCCCOc1cc(F)ccc1-c1cnc(OCCC=C)n1C`, the IC50 in assay [1] was 64 µM; in assay [2], 83 µM; in assay [3], 74 µM; in assay [4] it was 59 µM; in assay [5] it was over 100 µM; in assay [6] it was 45 µM. Besides, the 50% inhibitory concentration (IC50) in assay [7] is over 100 µM.

In the case of `Cn1c(-c2ccccc2O)cnc1S(=O)(=O)c1ccccc1`, the IC50 in assay [1] is over 100 µM; in assay [2], over 100 µM; in assay [3], over 100 µM; in assay [4] it was over 100 µM; in assay [5], over 100 µM; in assay [6] it was 56 µM. The IC50 in assay [7] was over 100 µM.

For the compound `C=CCCCCOc1cc2ccccc2cc1-c1cnc(OCCCCC=C)n1C`, the IC50 in assay [1] worked out at 38 µM; in assay [2] it was 59 µM; in assay [3], 16 µM; in assay [4] it was 37 µM; in assay [5], 40 µM; in assay [6], 25 µM. For the same compound, the IC50 in assay [7] came to 33 µM.

As for `C=CCCOc1ccccc1-c1cnc(S(=O)(=O)c2ccccc2)n1C`, the IC50 in assay [1] is 42 µM; in assay [2], 60 µM; in assay [3], 73 µM; in assay [4], 67 µM; in assay [5] it was over 100 µM; in assay [6] it was 32 µM. Also, the IC50 in assay [7] was over 100 µM.

For `Cc1ccc2c(c1)-c1cnc(n1C)OCCCCCCCCO2`, the IC50 in assay [1] was 36 µM; in assay [2] it was 55 µM; in assay [3] it was 41 µM; in assay [4], 34 µM; in assay [5], 63 µM; in assay [6], 34 µM. Besides, the IC50 in assay [7] came to 57 µM.

In the case of `C=CCCCCOc1ccccc1-c1cnc(OC)n1C`, the 50% inhibitory concentration (IC50) is 86 µM in assay [1]; 85 µM in assay [2]; 80 µM in assay [3]; 98 µM in assay [4]; over 100 µM in assay [5]; 47 µM in assay [6]. Also, the IC50 in assay [7] is over 100 µM.

In the case of `C=CCCCCOc1ncc(-c2ccccc2OC)n1C`, the IC50 in assay [1] worked out at 24 µM; in assay [2], 13 µM; in assay [3], 5 µM; in assay [4], 5 µM; in assay [5], 5 µM; in assay [6] it was 4 µM. Also, the concentration for half-maximal inhibition (IC50) in assay [7] is 9 µM.

Turning to `Cn1c2cnc1OCCCCCCCCCCOc1cc3ccccc3cc1-2`, the IC50 was found to be 25 µM in assay [1]; 33 µM in assay [2]; 20 µM in assay [3]; 24 µM in assay [4]; 22 µM in assay [5]; 28 µM in assay [6]. The IC50 in assay [7] turned out to be 29 µM.

For `COc1ccc2c(c1)-c1cnc(n1C)OCCCCCCCCO2`, the IC50 in assay [1] is 40 µM; in assay [2] it was 57 µM; in assay [3], 40 µM; in assay [4], 32 µM; in assay [5], 68 µM; in assay [6], 34 µM. Moreover, in assay [7], the IC50 came to 63 µM.

As to `C=CCCCCOc1ccc(C)cc1-c1cnc(OCCC=C)n1C`, the half-inhibitory concentration (IC50) was 59 µM in assay [1]; 83 µM in assay [2]; 59 µM in assay [3]; 53 µM in assay [4]; 94 µM in assay [5]; 41 µM in assay [6]. In addition, the half-maximal inhibitory concentration (IC50) in assay [7] stood at 33 µM.

On to `C=CCCCCOc1ccc(F)cc1-c1cnc(OCCC=C)n1C`, for which the half-inhibitory concentration (IC50) in assay [1] worked out at 52 µM; in assay [2] it was 82 µM; in assay [3], 61 µM; in assay [4], 43 µM; in assay [5], 87 µM; in assay [6] it was 38 µM. The half-maximal inhibitory concentration (IC50) in assay [7] stood at 73 µM.

Take `C=CCCCCCOc1ncc(-c2ccccc2OCCCCC=C)n1C`: the IC50 in assay [1] was found to be 70 µM; in assay [2] it was 79 µM; in assay [3], 62 µM; in assay [4], 63 µM; in assay [5], 63 µM; in assay [6], 32 µM. Besides, in assay [7], the IC50 was found to be 76 µM.

Consider `Cn1c2cnc1NC(=O)CCCCCCCCCOc1ccccc1-2`, for which the IC50 in assay [1] came to 61 µM; in assay [2], 59 µM; in assay [3], 43 µM; in assay [4], 61 µM; in assay [5], 64 µM; in assay [6], 33 µM. In assay [7], the IC50 worked out at 38 µM.

As to `C=CCCCCOc1ccccc1-c1cnc(OCCC=C)n1C`, the 50% inhibitory concentration (IC50) in assay [1] was 19 µM; in assay [2] it was 17 µM; in assay [3] it was 9 µM; in assay [4] it was 8 µM; in assay [5], 29 µM; in assay [6], 12 µM. For the same compound, in assay [7], the IC50 is 33 µM.

`Cn1c2cnc1OCCCCCCCCCCCOc1ccccc1-2`: the IC50 in assay [1] is 36 µM; in assay [2], 47 µM; in assay [3] it was 36 µM; in assay [4], 41 µM; in assay [5], 56 µM; in assay [6], 32 µM. Besides, the half-inhibitory concentration (IC50) in assay [7] turned out to be 48 µM.
